Source: PubChem (The Scripps Research Institute Molecular Screening Center)
Hits are enriched below; roughly 3.1% of the tested compounds scored in any of these assays.
GPR7 antagonist: human neuropeptides B/W receptor 1 antagonism. GPR7-expressing cells, fluorescence antagonist assay. AID 1861. P48145. 290,000 compounds, 1.1% hits. inhibition, % at 4.4 µM; in the data active means inhibition above about 16%, passing the limit was not always enough;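 further: cells stimulated with the agonist NPW; 0% = agonist with vehicle and 100% = vehicle without agonist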
Target sequence (P48145 whole entry, looked up): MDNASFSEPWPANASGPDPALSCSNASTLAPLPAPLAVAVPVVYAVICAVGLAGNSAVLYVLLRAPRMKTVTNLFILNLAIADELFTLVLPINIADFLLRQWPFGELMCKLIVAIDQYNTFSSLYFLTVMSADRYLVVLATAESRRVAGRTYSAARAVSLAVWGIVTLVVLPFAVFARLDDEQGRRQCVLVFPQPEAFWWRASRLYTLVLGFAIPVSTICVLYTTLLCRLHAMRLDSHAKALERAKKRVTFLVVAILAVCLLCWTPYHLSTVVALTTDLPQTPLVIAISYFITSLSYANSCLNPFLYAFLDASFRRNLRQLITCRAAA
CHO parental Ca: signal in parental CHO cells, OX1R antagonist counter-screen; 330,000 compounds, 0.63% hits; parental CHO-K1, ATP-induced calcium, Fluo-8 fluorescence; AID 463079; inhibition, % at 5.6 µM;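 active means inhibition above that plate's mean sample inhibition plus 3 SD, cut at about 26% in these data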;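 further: 0% = ATP-challenged DMSO wells and 100% = DMSO wells without ATP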
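Material: parental CHO cells / Compound: single nominal dose of 5.6 µM per compound / Signal: Fluo-8 fluorescence / Replicates: singlicate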
GalR3 antag: blocks the human galanin receptor 3; O60755; HEK293 GalR3-CNG cAMP membrane potential fluorescence; galR3 body fused to GalR1 C-terminus; inhibition, % at 3 µM; 360,000 compounds, 0.44% hits; AID 651719;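 active means inhibition above the screen-wide average plus 3 SD, cut at about 13% in these data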;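 further: forskolin and galanin both at EC90 stimulate the cells; cAMP rise reported by CNG channel membrane potential dye signal; 0% = forskolin plus galanin with DMSO and 100% = forskolin alone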
Target sequence (O60755 1-299 limits assumed): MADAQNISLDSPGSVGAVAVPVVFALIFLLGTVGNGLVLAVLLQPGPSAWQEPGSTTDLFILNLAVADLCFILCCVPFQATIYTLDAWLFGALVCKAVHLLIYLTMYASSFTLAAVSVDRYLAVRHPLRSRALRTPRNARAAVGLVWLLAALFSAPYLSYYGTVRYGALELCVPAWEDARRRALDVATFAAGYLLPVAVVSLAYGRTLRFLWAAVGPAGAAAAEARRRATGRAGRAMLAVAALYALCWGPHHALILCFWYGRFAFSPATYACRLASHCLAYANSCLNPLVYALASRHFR
OX1R antag-1: blocks the human orexin 1 receptor; 330,000 compounds, 1.8% hits; O43613; inhibition, % at 6.6 µM; AID 485270; OX1R-expressing cells, FRET antagonist read-out; in the data active means inhibition mostly above about 38%, no sharp cut-off; inactive means mostly below about 40%;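 further: 0% = agonist challenge alone and 100% = reference antagonist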
OX1R antag-2: human HCRTR1 antagonism. O43613. CHO/OX1R cells, Fluo-8 calcium fluorescence, orexin A. inhibition, % at 5 µM. 330,000 compounds, 0.43% hits. AID 434989;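 active means inhibition above its plate's threshold, mean inhibition of all tested compounds on the plate plus 3 SD, cut at about 37% in these data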;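 further: 0% = orexin A challenge wells and 100% = SB-334867-A antagonist wells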
Active calls of the source: *; . = no result given.

SMILES	GPR7 antagonist	CHO parental Ca	GalR3 antag	OX1R antag-1	OX1R antag-2
COc1cc(OC)cc(-c2nc3cc(C)ccc3o2)c1	-14	-16	0	42*	-3
Cn1cccc1/C=C1\SC(=Nc2cccc(O)c2)NC1=O	-2	-7	-5	42*	-15
CCOC(=O)/C(=C\c1cccnc1)C(=O)c1cc(C(C)=O)c(Nc2ccccc2)s1	30*	31	.	11	24
COc1ccc(OC(=O)N(C)C[C@H]2OCc3cn(nn3)CCCC(=O)N([C@H](C)CO)C[C@@H]2C)cc1	.	.	-7	.	.
C=CCn1c(SCC(=O)Nc2cc(C)on2)nc2ccccc21	.	.	-9	.	.
Cc1ccccc1Nc1ccc2nonc2c1[N+](=O)[O-]	-5	.	-10	.	.
COc1cc(F)ccc1-c1csc(C(O)c2ccccc2)n1 (stereo not drawn)	.	.	-7	.	.
COc1ccc(-c2cc(C(F)(F)F)nc(N)n2)cc1	-9	7	-4	15	-11
CC(CC(=O)Nc1ccc(Cl)c([N+](=O)[O-])c1)c1ccccc1 (stereo not drawn)	-3	60*	-4	91*	66*
CCOC(=O)C1CCCN(S(=O)(=O)c2cc(C(=O)OC)n(C)c2)C1 (stereo not drawn)	3	26*	1	4	-2
NC(=O)C1CCN(c2nc(-c3cccnc3)cs2)CC1	.	-10	-4	25	-16
CC(NC(=O)[C@H](NC(=O)[C@@H]1Cc2ccccc2CN1)c1ccccc1)c1ccccc1 (stereo partly drawn)	-7	-16	-7	50*	-16
COc1ccc2cc(C(=O)/C=C/c3cc(OC)c(OC)c(OC)c3)ccc2c1	14	-19	-9	70*	24
O=C1C(=O)N(Cc2ccccc2)C(=O)N1CCN1C(=O)c2ccccc2C1=O	19*	-21	-4	19	-30
CC1CN(Cc2ccccc2)C(=S)N(c2ccccc2)C1=O (stereo not drawn)	.	.	1	.	.
C=CCn1c(SC)nnc1-c1cccc([N+](=O)[O-])c1	-5	-7	-10	53*	-3
Cc1cc(/C=C2/SC(=S)N(c3cccc(C(F)(F)F)c3)C2=O)c(C)n1-c1cccnc1	-12	50*	.	25	23
COc1cccc(-c2cnc(C(O)c3ccc(F)cc3C)[nH]2)c1 (stereo not drawn)	.	.	-6	.	.
O=C(CSc1nnnn1-c1ccccc1)Nc1ccc(Cl)cn1	-4	44*	-3	11	0
Cc1nccc(-c2ccc3c(c2)OCO3)n1	-3	12	5	17	-13
Cc1cccc(OCc2nc(C#N)c(N3CCCC3)o2)c1	-1	-15	2	11	-3
O=C1NC(=S)NC1=Cc1ccc2c(c1)CCC2	.	.	-5	.	.
Cc1cc(N2CCN(C(=O)c3cccs3)CC2)c(F)cc1[N+](=O)[O-]	-3	52*	-8	47	9
CCOc1ccc(NC(=S)Nc2ccc3nsnc3c2)cc1	11	-12	2	113*	-12
COc1cccc(N(CC(=O)NCCSCc2ccco2)S(=O)(=O)c2ccccc2)c1	4	-13	-5	45*	23
SMILES	GPR7 antagonist	CHO parental Ca	GalR3 antag	OX1R antag-1	OX1R antag-2
CCOc1ccc(NS(=O)(=O)c2ccc3[nH]c(=O)[nH]c3c2)cc1	2	-9	-3	3	-10
COc1ccc(C(=O)O)cc1NC(=S)NC(=O)/C=C/c1ccc(C(C)C)cc1	-9	2	-10	13	11
O=C1/C(=C/c2cccc(Br)c2)SC(=S)N1CCC(=O)N(CCO)c1ccccc1	-16	39*	-11	0	-19
CC(C)CC(N)c1csc(Nc2ccc(C(=O)NCCCO)cn2)n1 (stereo not drawn)	.	.	-7	.	.
COc1ccc(CCN2CC(C(=O)NCc3ccon3)CCC2=O)cc1 (stereo not drawn)	.	.	-7	.	.
COc1ccc(C(=O)Oc2cc(N)n(S(=O)(=O)c3ccc(C)cc3)n2)cc1	1	-20	-7	28	-17
CCCCCCCC[n+]1cccc(C(=O)N(CC)CC)c1	-6	-4	-2	7	9
C#CCNC(=O)C[C@H]1C[C@@]2(C(=O)OC)C(=C[C@H](C(C)(C)C)O[C@@H]2C)N(CCc2ccc(OC)c(OC)c2)C1=O	.	.	-5	.	.
Cc1nn(C(C)(C)C)c(OC(=O)c2ccco2)c1Sc1ccccc1	-8	-7	-4	22	-9
CC(OC(=O)CCN1C(=O)C2CC=CCC2C1=O)C(=O)Nc1cccc(C#N)c1 (stereo not drawn)	.	-11	-1	6	-14
O=C(NCC1COc2ccccc2O1)c1ccc(F)c(S(=O)(=O)N2CCOCC2)c1 (stereo not drawn)	.	.	-4	.	.
CCCn1c(-c2cccs2)nc2nc3ccccc3nc21	-14	-25	-3	64*	-30
Cc1nn(Cc2c(Cl)cccc2Cl)c(C)c1NC(=O)/C=C/c1cnn(C)c1C	1	-5	-4	56*	6
COc1ccc(Br)cc1/C=N/NC(=O)c1ccc(OC)c(OC)c1	1	-2	-5	43*	-16
Nc1nonc1C(=O)NCCN=Cc1cc(Cc2ccccc2)cc(Br)c1O	-20	62*	.	12	16
O=C(Nc1cccc2c1CCCC2)c1ccccc1Br	-13	44*	-3	0	14
Cc1ccccc1-n1c2nc(=O)n(C)c(=O)c-2cc2ccccc21	1	-16	-2	65*	-16
COc1ccc(CN2C(=O)CSCC2(C)C(=O)Nc2c(C)cccc2C)cc1 (stereo not drawn)	.	.	-4	.	.
CCCn1c(=O)c2ccccc2n2c(SCC(=O)NCc3cccs3)nnc12	18*	-30	-6	22	-36
O=C1NC(=Nc2ccc3ccccc3c2)S/C1=C/c1ccco1	-4	-13	-5	42*	5
CN(CC(=O)Nc1ccc2c(c1)CCC2)CC(=O)Nc1ccccc1Br	-4	-15	-2	40*	-6
O=C1c2ccccc2S(=O)(=O)c2cc(N3CCOCC3)ccc21	.	-17	2	56*	-22
CCc1cc(C(=O)Nc2cc(Cl)ccc2N2CCN(C)CC2)sc1C	.	-28	-2	3	-40
CCSc1nnc2ccc(-c3ccc(OC)c(OC)c3)nn12	-26	-8	1	39*	-6
Cc1cc(NS(=O)(=O)c2ccc(NC(=O)COc3ccccc3C(C)(C)C)cc2)no1	-21	-8	-1	40	-11
CCCCCCCCCCCCCCCC[N+](C)(C)CCN(Cc1ccc(OC)cc1)c1ncccn1	.	64*	.	7	46*
CC1(C(=O)NS(=O)(=O)c2ccc(C#N)cc2)CCN1C(=O)Cc1cccc2ccccc12 (stereo not drawn)	.	.	-5	.	.
O=c1c([N+](=O)[O-])cccn1Cc1cccc(Br)c1	3	.	-8	.	.
COC(=O)/C(=C(/F)Sc1cc(C)c(O)c(C)c1)C(F)(F)F	4	33*	.	18	13
C[C@H](NC(=O)c1ncn2c1c(=O)[nH]c1ccc(Br)cc12)c1ccccc1	.	.	-4	.	.
